Compound activity deposited in PubChem by several laboratories.
This is a sample that favours compounds with a hit; in the whole collection about 1.5% have one here.
NRP1-CendR mod = modulators of CendR peptide binding to human neuropilin-1. AID 602438. 0.85% of 360,000 active. FAM-RPARPAR peptide binding to NRP-1, fluorescence polarization. inhibition, % at 25 µM;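 active means inhibition or corrected inhibition above about 18%, plus a signal ratio from 0.5 to 1.5, limit read from the data, passing the limit was not always enough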
MT1-MMP act inh = MT1-MMP (human) activation inhibition. P50281. HT1080 RFP-PRO-GFP cells, GFP/RFP ratio fluorescence, overnight; percent of plate control window, DMSO zero. GFP/RFP ratio change, % at 20 µM. 0.061% of 360,000 active. AID 651647;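 active means GFP/RFP ratio change of at least 30% with cell ATP level not reduced by more than half and red fluorescence within 50% of control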
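system = RFP-PRO-GFP reporter HT1080 cells | dosing = 20 µM single dose, 1% DMSO | timing = overnight cell settling, then overnight compound exposure, 37 °C, 5% CO2 | read-out basis = GFP/RFP fluorescence ratio | controls = DMSO and RFP-L50D-GFP cell wells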
DAGLB inh = blocks human DAGLB lipase activity | inhibition, % at 5.17 µM | Q8NCG7 | 0.059% of 340,000 active | HEK293T DAGLB membrane lysate, EnzChek fluorogenic substrate; in the data active means inhibition above about 34%
Target sequence (Q8NCG7 whole entry, looked up): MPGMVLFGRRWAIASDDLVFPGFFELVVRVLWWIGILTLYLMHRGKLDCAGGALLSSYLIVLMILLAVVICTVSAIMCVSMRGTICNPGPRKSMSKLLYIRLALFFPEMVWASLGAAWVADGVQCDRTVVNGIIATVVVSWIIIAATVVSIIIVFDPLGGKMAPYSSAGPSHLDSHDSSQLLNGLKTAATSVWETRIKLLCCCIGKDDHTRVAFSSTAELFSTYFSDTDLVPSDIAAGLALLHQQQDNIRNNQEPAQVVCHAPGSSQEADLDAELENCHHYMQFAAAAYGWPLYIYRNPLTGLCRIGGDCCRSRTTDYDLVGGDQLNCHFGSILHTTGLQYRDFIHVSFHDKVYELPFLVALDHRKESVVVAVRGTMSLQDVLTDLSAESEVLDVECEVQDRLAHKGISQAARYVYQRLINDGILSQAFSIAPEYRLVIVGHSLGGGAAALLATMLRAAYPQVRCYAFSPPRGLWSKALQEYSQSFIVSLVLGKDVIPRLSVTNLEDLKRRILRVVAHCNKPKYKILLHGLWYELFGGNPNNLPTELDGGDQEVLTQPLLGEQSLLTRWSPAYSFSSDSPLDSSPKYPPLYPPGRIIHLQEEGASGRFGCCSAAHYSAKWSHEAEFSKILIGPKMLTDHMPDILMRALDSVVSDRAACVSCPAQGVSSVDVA
CTSL1 counter = cathepsin L1 inhibition, PFM18AAP counter-screen; recombinant F. hepatica cathepsin L1, Z-Leu-Arg-MCA fluorescence; inhibition, % at 5.96 µM; 0.49% of 300,000 active; AID 1906;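 active means inhibition above the mean of all tested compounds plus 3 SD, set per screening campaign, cut at about 17% in these data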
UCH37 DUB inh = inhibitors of human deubiquitinating enzyme UCH37; 0.33% of 330,000 active; purified proteasome/UCH37, Ub-AMC cleavage fluorescence; Q9Y5K5; inhibition, % (no concentration beside the values);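 active means mean inhibition over replicate wells above about 20%, limit read from the data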
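Assay system: Proteasome-bound UCH37. Buffer or medium: pH 7.4 Tris-HCl (50 mM) with ovalbumin, ATP-MgCl2, DTT. Incubation: 30 min preincubation with enzyme, 25 min cleavage at room temperature. Measured by: fluorescence, ex 355 nm, em 460 nm. Read-out basis: percent inhibition. Control set: wells without proteasome as full block, compound-free enzyme plus substrate as uninhibited.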
Hits are given with their value; n = inactive; x = no result shown.

SMILES	NRP1-CendR mod	MT1-MMP act inh	DAGLB inh	CTSL1 counter	UCH37 DUB inh
COc1cc(C=NNC(=O)c2cc3ccccc3cc2O)ccc1OCCN1CCCCC1	x	x	x	x	n
O=C(Cc1ccc(Cl)cc1)N/N=C/c1ccccc1	n	n	n	n	x
O=C(Nc1ccc2c(c1)ncn2-c1ccccc1)c1ccco1	n	n	n	n	n
O=C(O)COc1ccc(C=Nn2cnc3scc(-c4cccs4)c3c2=O)cc1	x	x	x	x	n
Cc1ccccc1C(=O)ON=C(N)c1cccc([N+](=O)[O-])c1	x	x	x	x	n
Cc1c(C(=O)N2CCOCC2)c(S(=O)(=O)Nc2cccc(C#N)c2)c(C)n1C	22	n	n	n	n
COc1ccc(C=NNC(=O)c2cccc(C(F)(F)F)c2)cc1	x	x	x	x	n
CCCCn1c(SCC(=O)Nc2cc(C)on2)nnc1-c1cccnc1	22	n	n	n	n
COC(=O)c1ccc(C(C(=O)NC2CCCCC2)N(Cc2ccc(F)cc2)C(=O)Cc2cccs2)cc1 (stereo not drawn)	n	n	n	n	n
CC(=O)Nc1ccc(C(=O)/C=C/c2ccco2)cc1	n	x	n	22	n
COc1ccc(OC)c(S(=O)(=O)N(C)CC(=O)N2CCN(c3cccc(Cl)c3)CC2)c1	19	n	n	n	n
COC(=O)C1=C(C)N(CCCC(=O)O)C(=O)NC1c1ccc(-c2ccccc2)cc1 (stereo not drawn)	29.9	n	n	n	n
Cc1ccc(NC(=S)NN=Cc2ccc(OCCC(C)C)cc2)c(C)c1	x	x	x	x	n
CCOc1ccc(C(C)=NNC(=O)c2nnn(-c3nonc3N)c2-c2cccs2)cc1	x	x	x	x	n
COc1ccc2c(c1)-c1nc(/N=C/c3c(O)ccc4ccccc34)sc1CC2	n	n	n	x	x
CC(C)CN(C(=O)COC(=O)C1c2ccccc2Oc2ccccc21)C1CCS(=O)(=O)C1 (stereo not drawn)	24	n	n	n	n
O=C(O)CCC1c2cc3c4cc2OC2Oc5cc6c(cc51)C(CCC(=O)O)c1cc5c7cc1OC(O6)c1cc6cc(c1)Oc1cc(cc(C(=O)O)c1)Oc1cc8cc(c1)C(Oc1cc(c(cc1C5CCC(=O)O)C3CCC(=O)O)OC(O4)c1cc(cc(c1)Oc1cc(cc(C(=O)O)c1)O8)Oc1cc(cc(C(=O)O)c1)Oc1cc(cc2c1)Oc1cc(cc(C(=O)O)c1)O6)O7 (stereo not drawn)	x	x	x	22	x
C=CCc1c(OC(C)=O)c2ccccc2n(C)c1=O	25	n	n	n	n
COc1cccc(/C=C/C(=O)OCC(=O)Nc2cc(C(F)(F)F)ccc2Cl)c1	39	n	n	n	n
O=C(ON=C(c1ccccc1)c1ccccn1)c1ccc(Cl)c(Cl)c1	x	x	x	x	n
O=C(CCn1cncn1)N1CCCC(N2CCN(c3ccc(F)cc3)CC2)C1 (stereo not drawn)	25	n	n	n	n
COC(=O)c1c(C(=O)OC)c(-c2ccc(C(C)(C)C)cc2)n2c1CS(=O)C2 (stereo not drawn)	n	n	n	n	n
C#CCOCCOCCOCCNc1nc(N2CCN(C(=O)CCCCCCCCCCNC(=O)[C@H](CO)n3cc(CCCSC)nn3)CC2)nc(N2CCN(C(=O)CCCCCCCCCCNC(=O)[C@H](CCCN=C(N)N)n3cc(C[C@@H](C)CC)nn3)CC2)n1	25	n	n	n	x
Cn1c(SCC(=O)NN=Cc2ccco2)nc2ccccc21	x	x	x	x	n
CC1(C(=O)NCc2ccccc2)CCC(=O)N1CCc1c[nH]c2ccccc12 (stereo not drawn)	24	n	x	x	x
SMILES	NRP1-CendR mod	MT1-MMP act inh	DAGLB inh	CTSL1 counter	UCH37 DUB inh
Cc1ccccc1NC(=O)c1sc2nc(N3CCOCC3)c3c(c2c1N)CCCC3	33	n	n	n	n
CSCC[C@H](N)C(=O)NCC1CCC(C(=O)N[C@@H](Cc2ccccc2)C(=O)O)CC1 (stereo partly drawn)	x	x	x	x	n
CCOc1ccc(NC(=O)CN2C(=O)C3CC=CCC3C2=O)cc1 (stereo not drawn)	n	n	n	n	n
CC(=O)c1cccc2c(O)c(C3=Nc4ccccc4C3=O)[nH]c12	n	n	n	n	28
O=C(CSc1nnnn1-c1ccccc1)c1ccco1	n	n	n	n	n
CC(=NOC(=O)c1cccc(Cl)c1)c1sc(C)nc1C	x	x	x	x	n
CC(=O)N1c2ccc(S(=O)(=O)N3CCC(C(=O)Nc4cc(C)cc(C)c4)CC3)cc2CC1C (stereo not drawn)	n	n	n	n	n
CCN(CC)c1ccc(C=NNC(=S)NCc2ccco2)cc1	x	x	x	x	n
O=C(CNC(=O)c1ccccc1F)OC(C(=O)Nc1cc(C(F)(F)F)ccc1Cl)c1ccccc1 (stereo not drawn)	n	n	n	25	n
CCOC(=O)c1ccc(N2C(=O)CC(Sc3nnc(C)s3)C2=O)cc1 (stereo not drawn)	35	n	n	n	n
O=C1c2ccccc2C(=O)C12OC2c1cccc2ccccc12 (stereo not drawn)	n	n	n	62	24
O=[N+]([O-])c1ccc(N2CCN(Cc3ccccc3)CC2)c(S(=O)(=O)N2CCOCC2)c1	30	n	n	n	n
C=CCOc1c(CNc2nccs2)cccc1OCC	n	n	n	n	n
Cc1ccc(C2CC(c3cccs3)=NN2C(=O)CCl)cc1 (stereo not drawn)	n	n	n	52	x
CC1CN(S(=O)(=O)c2cc(C(=O)NC(C)c3cccnc3)ccc2Cl)CC(C)O1 (stereo not drawn)	19.9	n	n	x	n
CCOC(=O)C(C(=O)NCC1CCCO1)C1CCCCC1 (stereo not drawn)	n	n	n	17.1	n
CC(C)CNC(=S)NNC(=O)c1ccc2c(c1)OCO2	n	n	n	n	n
O=C(/C=C/c1ccc(S(=O)(=O)N2CCOCC2)cc1)N1CCCCC1	n	n	n	x	n
CC(C)(C)OC(=O)CNC(=O)c1nc[nH]c1C(=O)N1CCN(C(=O)OC(C)(C)C)CC1	n	n	n	n	n
Cc1nc(CSc2ccc(Br)cc2)cs1	20	n	n	n	n
COc1cccc(C=NNC(=O)CCc2c(C)n[nH]c2C)c1	x	x	x	x	29
O=Cc1ccc2noc(-c3ccc(F)cc3)c2c1	24	n	n	n	n
O=C(O)c1cc(NN=Cc2ccc(N3CCOCC3)cc2)ccc1Cl	x	x	x	x	n
CCC(COC)NCc1cn(-c2ccc(F)cc2F)nc1-c1ccccc1C (stereo not drawn)	26	n	n	n	n
Cc1ccc(N(CC(=O)NN=Cc2ccco2)S(=O)(=O)c2ccccc2)cc1	x	x	x	x	n
SMILES	NRP1-CendR mod	MT1-MMP act inh	DAGLB inh	CTSL1 counter	UCH37 DUB inh
N=C1C(=O)OCC1c1cc(Cl)ccc1NC(=O)Nc1ccccc1 (stereo not drawn)	39	n	n	n	n
Cc1ccc(S(=O)(=O)NCc2ccncc2)cc1C	21.9	n	n	n	n
CCC(C(=O)NC1CCN(C)CC1)c1ccccc1 (stereo not drawn)	52.8	n	n	n	n
CCN1CCN(C(=O)c2ccc3c(=O)n(Cc4ccccc4OC)c(=S)[nH]c3c2)CC1	n	n	n	n	n
Cc1ccc(C(=O)NN=Cc2ccc(OC(=O)c3ccccc3Cl)cc2)cn1	x	x	x	x	n
O=C(Nc1ccc2c(c1)OCO2)c1c[nH]c(=O)n(-c2ccc(F)cc2)c1=O	20	n	n	n	n
COc1ccc(C/C(C)=N/NC(=S)Nc2ccc(Cl)cc2)cc1	41	n	n	n	x
CCN1/C(=C2\SC(=S)N(Cc3ccccc3)C2=O)Sc2ccccc21	n	n	n	n	n
CCC1Oc2ccc(C)cc2N(CC(=O)N(Cc2ccc(C)o2)C2CCCC2)C1=O (stereo not drawn)	n	n	n	28	n
CCCCn1c(SCC(=O)Nc2cc(C)on2)nnc1-c1ccncc1	n	n	n	n	n
COc1cccc(C(=O)NN=Cc2ccc(OC3CSC3)cc2)c1	x	x	x	x	n
C=CCOc1c(CNc2ncn[nH]2)cccc1OCC	28	n	n	n	n
Clc1cc(Br)ccc1OCCOCCN1CCOCC1	n	n	n	n	29
